Assay outcomes as filed in PubChem.
TMEM16A inh: TMEM16A chloride channel inhibitors, primary screen, cell-based, HTS | Anoctamin-1 (Mus musculus), Q8BHY3 | HEK293 TMEM16A/YFP iodide influx fluorescence, ionomycin | normalized B-score (activity score, 25-100; higher = stronger inhibition) at 10 µM | 310,000 compounds, 1.2% hits;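 active = ratio plate-corrected score three or more library SD toward inhibition, starting fluorescence score within five deviations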;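 also: score derived from kinetic fluorescence span divided by baseline fluorescence per well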
IMP-1 inhibitor: IMP-1 metallo-beta-lactamase inhibitors, primary screen, biochemical, epi-absorbance readout, Pseudomonas aeruginosa enzyme; metallo-beta-lactamase IMP-1 (Pseudomonas aeruginosa); purified IMP-1, nitrocefin hydrolysis, epi-absorbance fluorescence; inhibition, % at 5.6 µM; 290,000 compounds, 0.45% hits; AID 1556, 2009;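 active = inhibition above the mean plus 3 SD of all compounds in the same screening run, cut at about 4.5% in these data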;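 also: 0% = IMP-1 with DMSO and 100% = DMSO wells lacking enzyme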
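System: purified IMP-1; amount: IMP-1 0.2 nM before substrate addition; compound: single dose, 5.6 µM; times: 25 °C, 15 min preincubation, 25 min reaction; signal: Epi-absorbance via hydrolysed-nitrocefin quenching of white-plate fluorescence, 480/530 nm, EDTA stop; benchmarks: DMSO with and without IMP-1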
VIM-2 inh: VIM-2 metallo-beta-lactamase inhibitors, primary screen, biochemical, epi-absorbance readout, Pseudomonas aeruginosa enzyme | purified VIM-2, nitrocefin hydrolysis, epi-absorbance fluorescence | inhibition, % at 5.6 µM | 290,000 compounds, 0.89% hits;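 active = inhibition above the mean of all tested compounds plus 3 SD, cutoff set per screening run, cut at about 7.5% in these data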;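 also: red hydrolysis product quenches plate fluorescence so inhibitors raise well fluorescence; 0% = enzyme with DMSO and 100% = DMSO without enzyme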
CHT PAM: CHT positive allosteric modulators, primary screen, cell-based, membrane potential dye, choline EC20; 310,000 compounds, 0.49% hits; High affinity choline transporter 1 (Homo sapiens), Q9GZV3; B-score at 10 µM; CHT-expressing cells; stronger effect = higher value; LV-AA mutant CHT in HEK293 cells;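 active = initial fluorescence not abnormally high and integrated response B-score, plate-corrected, over 3 SD above library mean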
Target sequence (Q9GZV3 whole entry, looked up): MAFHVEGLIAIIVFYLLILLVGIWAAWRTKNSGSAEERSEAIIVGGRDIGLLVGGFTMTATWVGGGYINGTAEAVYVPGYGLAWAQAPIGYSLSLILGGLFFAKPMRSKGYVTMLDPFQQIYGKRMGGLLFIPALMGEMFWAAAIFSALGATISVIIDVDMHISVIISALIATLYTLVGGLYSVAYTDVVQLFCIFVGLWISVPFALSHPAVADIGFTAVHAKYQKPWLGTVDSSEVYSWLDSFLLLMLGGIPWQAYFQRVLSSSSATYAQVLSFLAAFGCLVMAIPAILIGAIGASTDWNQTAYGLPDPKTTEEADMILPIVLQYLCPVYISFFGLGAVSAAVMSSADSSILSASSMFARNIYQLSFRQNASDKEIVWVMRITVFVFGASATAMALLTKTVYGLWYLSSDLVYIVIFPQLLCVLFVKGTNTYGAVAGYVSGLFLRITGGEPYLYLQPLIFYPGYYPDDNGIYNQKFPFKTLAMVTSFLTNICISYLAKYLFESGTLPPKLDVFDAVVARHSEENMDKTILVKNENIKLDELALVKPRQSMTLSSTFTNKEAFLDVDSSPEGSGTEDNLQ
TMEM16A act: TMEM16A chloride channel activators or potentiators, primary screen, cell-based, HTS. Anoctamin-1 (Mus musculus), Q8BHY3. HEK293 TMEM16A/YFP-H148Q/I152L, iodide quench fluorescence; stronger effect = lower value. B-score at 10 µM. 340,000 compounds, 0.3% hits. AID 623877, 2012;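 active = fluorescence-ratio B-score plate-corrected deviation score at least 3 library SD below zero, with starting fluorescence score within 5 deviations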;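 also: channel opened by trigger with iodide after compound preincubation; score built on the fluorescence ratio of max minus min over baseline; more negative score means more quench and so TMEM16A activation or potentiation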
CHT block: inhibitors of human choline transporter CHT. B-score at 10 µM. CHT-expressing cells, membrane potential dye, choline response; stronger effect = lower value. 310,000 compounds, 0.86% hits. High affinity choline transporter 1 (Homo sapiens), Q9GZV3;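 active = B-score over 3 SD under the library average, and starting fluorescence ratio not unusually high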;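 also: choline stimulus applied at its EC90 after an EC20 pre-addition; B-score computed on integrated fluorescence ratio after choline addition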
TMEM16A reconf: TMEM16A chloride channel inhibitors, confirmation, cell-based, re-confirmation; inhibition, % at 10 µM; 2,300 compounds, 39% hits; AID 652189, 2013; HEK293 TMEM16A/YFP-H148Q, iodide quench fluorescence; ionomycin added to raise cell calcium; shares compounds with TMEM16A inh;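 active = mean duplicate percent inhibition, scaled so buffer wells are 0 and the reference blocker 100, over three buffer SD above buffer mean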
TMEM16A Ca cntr: calcium mobilization in TMEM16A/YFP HEK293 cells, confirmation, counter-screen for TMEM16A inhibitor project; shares compounds with TMEM16A inh; Fluo4 calcium mobilization; 2,300 compounds, 2% hits; calcium response (% of ionomycin), % at 10 µM;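 active = duplicate-averaged calcium signal over 20% of the ionomycin maximum, relative to buffer baseline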;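 also: each well's signal is peak minus trough fluorescence divided by its pre-addition baseline; 0% = buffer wells and 100% = ionomycin wells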
Parental YFP cnt: iodide YFP quench changes in parental YFP-HEK293, counter-screen for TMEM16A inhibitor project, cell-based | 2,300 tested, under 10 active | AID 652233, 2013 | ionomycin | YFP ratio F(max-min)/F0 at 10 µM | shares compounds with TMEM16A inh;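 active = yellow fluorescent protein signal ratio exceeding the buffer control mean by over 5 SD of those controls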;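 also: ratio is mean of duplicate wells from kinetic YFP trace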
ClC-1 rat inh: ClC-1 chloride channel inhibition, selectivity assay for TMEM16A inhibitor project, cell-based, voltage-dependent ClC-1; shares compounds with TMEM16A inh; 2,300 tested, under 10 active; CHO ClC-1-YFP, iodide influx fluorescence quench; iodide control reads 0, buffer control 100; ratio percent, % at 10 µM;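 active = duplicate-mean ratio percent above the mean of iodide-only control wells, which defines zero, plus 5 of their SD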;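 also: higher percent means stronger block of ClC-1 iodide influx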
An asterisk follows results filed as active; i = inactive; . = not tested or not shown. Most compounds without a hit are left out; they make up all but 3.4% or so of the library.

SMILES	TMEM16A inh	IMP-1 inhibitor	VIM-2 inh	CHT PAM	TMEM16A act	CHT block	TMEM16A reconf	TMEM16A Ca cntr	Parental YFP cnt	ClC-1 rat inh
CCn1c(C)nc2cc(NC(=O)Nc3cccc(C(C)=O)c3)ccc21	i	-2.7	-2.4	i	i	i	.	.	.	.
CCCN(CCC)Cc1cc2ccccc2c2c1COC2	i	-1.6	4.7	i	i	i	.	.	.	.
O=S(=O)(NCCSCc1c(Cl)cccc1Cl)c1ccc2c(c1)OCCO2	25*	-0.5	-0.6	i	i	i	i	i	-1.1	-10.0
O=C(CCSCCC(=O)NCc1ccco1)NCc1ccco1	i	-1.8	-0.8	i	.	i	i	i	-0.985	-11.0
COc1ccccc1NC(=O)C(C)OC(=O)C1CCC(C(C)(C)C)CC1 (configuration not stated)	100*	.	.	i	i	i	i	i	-0.926	-4.0
CC(C)Cn1c(N)c(C(=O)COC(=O)CCc2nc3ccccc3s2)c(=O)n(C)c1=O	100*	-1.4	-1.7	i	i	i	21.0%*	i	-0.798	-17.5
CC(C)Cn1c(N)c(C(=O)COC(=O)CC23CC4CC(CC(C4)C2)C3)c(=O)n(C)c1=O	25*	-4.2	-4.9	i	i	i	34.5%*	i	-0.81	-9.5
CC(=O)c1ccccc1OCc1ccc(S(=O)(=O)Cc2ccccc2)cc1	25*	-4.8	-2.5	i	i	i	34.0%*	i	-0.62	-13.5
CC(C)c1ccc(C(C)NC(=S)NC2CCCCC2)cc1 (configuration not stated)	25*	-1.3	-4.9	i	i	i	25.5%*	i	-1.01	-2.0
O=S(=O)(NCCSCc1ccc(Cl)cc1Cl)c1ccc2c(c1)OCCO2	i	-1.7	-2.0	i	i	i	.	.	.	.
COCC(=O)N1CCC(Oc2ccc(C(=O)N3CCCCCC3)cc2)CC1	i	-0.7	-0.9	i	i	i	.	.	.	.
CC[n+]1c(/C=C(\C)Nc2ccccc2)sc2ccccc21	i	-2.3	0.8	i	i	i	.	.	.	.
O=[N+]([O-])c1ccc(-c2nc(-c3cccs3)c(-c3cccs3)[nH]2)cc1	i	0.9	1.3	i	i	i	20.5%*	i	-1.02	3.0
CCOC(=O)C1=C(C)NC2=C(C(=O)C(C(=O)OC)C(C)C2)C1c1ccc(OC)c(O)c1 (configuration not stated)	25*	3.5	0.1	i	i	i	i	i	-0.852	-0.5
N#C/C(=N\Nc1ccccc1Cl)C(=O)c1ccccc1	100*	-3.1	-4.1	i	i	i	i	i	-0.828	-16.0
C/C(=N\NC(=O)CSc1nc(C)[nH]c1[N+](=O)[O-])c1ccc(F)cc1	100*	-0.7	0.2	i	i	i	i	i	-0.929	-3.0
O=c1c2cc(NC(=S)NC3CCN(Cc4ccccc4)CC3)ccc2nc2n1CCCCC2	i	-2.0	1.3	i	i	i	.	.	.	.
COc1ccc(C(=O)Nc2ccc(C)c(S(=O)(=O)N3CCCCCC3)c2)cc1	100*	-0.4	-1.2	i	i	i	i	i	-1.08	-2.0
O=[N+]([O-])c1cccc(Oc2cnccn2)c1	i	-4.1	-1.9	i	i	i	.	.	.	.
COc1ccc(CCC(=O)NNC(=O)Cn2nc(C)cc2C)cc1	i	-2.1	-0.6	i	i	i	.	.	.	.
CCOC(=O)CNC(=O)CSc1nc2sc(C)c(C)c2c(=O)n1C	i	-1.5	-2.5	i	i	i	i	i	-1.01	-3.0
CC(=O)Nc1ccc(NC(=O)c2cc(-c3cc(C)cc(C)c3O)n[nH]2)cc1	i	-1.3	2.2	i	i	i	.	.	.	.
CCOc1ccc(-c2nnn(CC(=O)c3ccc4c(c3)OCCO4)n2)cc1OCC	25*	-5.0	-0.8	i	i	i	18.5%*	i	-1.02	-9.5
COC(=O)CSc1nc(-c2ccccc2)nc2ccccc12	i	-2.8	-3.0	i	i	i	.	.	.	.
Cc1cc(=O)oc2cc(NC(=O)Cc3ccccc3[N+](=O)[O-])ccc12	i	1.0	-0.6	i	i	i	.	.	.	.
SMILES	TMEM16A inh	IMP-1 inhibitor	VIM-2 inh	CHT PAM	TMEM16A act	CHT block	TMEM16A reconf	TMEM16A Ca cntr	Parental YFP cnt	ClC-1 rat inh
O=C(CNCc1ccccc1Cl)Nc1ccccc1N1CCCCC1	25*	-3.7	-2.0	i	i	i	i	i	-1.13	-8.0
CNc1nc(SCc2ccccc2Cl)nc2c1CCCC2	100*	-1.9	-3.0	i	i	i	56.0%*	i	-1.09	-0.5
O=C(Nc1cccc(Cl)c1)Nc1cc(S(=O)(=O)N2CCCCC2)ccc1Cl	i	-1.0	-2.6	i	i	i	.	.	.	.
CCCCn1c(N)c(N(CCOC)C(=O)c2ccc3c(c2)OCCO3)c(=O)[nH]c1=O	i	.	.	i	i	i	.	.	.	.
O=S(=O)(c1ccc(Br)s1)N1CCN(CCc2ccccc2)CC1	.	.	.	.	i	.	.	.	.	.
CC(C)N(Cc1nnc(-c2ccc(Cl)cc2)o1)C(=O)c1cc2ccccc2o1	.	.	.	.	i	.	.	.	.	.
C=CCNC(=O)c1c(CSc2ccc(F)cc2)noc1C(=O)NCCC	i	.	.	i	i	i	.	.	.	.
